# Test results as given in publication PMC3423201 (Molecular cancer therapeutics, 2011).
# Like-named read-outs stand apart in the source and are kept apart here.
# Legend:
# AMACR = target: T1, AMACR (Homo sapiens, UniProt Q9UHK6); assay: Pre-incubation of AMACR with cysteine specific reagents, with or without ebselen; assay type: biochemical; conditions: 20 mM dithithreitol, 5 mM tributylphosphine, 15 mM iodoacetamide
# T1 sequence (Q9UHK6 1-382): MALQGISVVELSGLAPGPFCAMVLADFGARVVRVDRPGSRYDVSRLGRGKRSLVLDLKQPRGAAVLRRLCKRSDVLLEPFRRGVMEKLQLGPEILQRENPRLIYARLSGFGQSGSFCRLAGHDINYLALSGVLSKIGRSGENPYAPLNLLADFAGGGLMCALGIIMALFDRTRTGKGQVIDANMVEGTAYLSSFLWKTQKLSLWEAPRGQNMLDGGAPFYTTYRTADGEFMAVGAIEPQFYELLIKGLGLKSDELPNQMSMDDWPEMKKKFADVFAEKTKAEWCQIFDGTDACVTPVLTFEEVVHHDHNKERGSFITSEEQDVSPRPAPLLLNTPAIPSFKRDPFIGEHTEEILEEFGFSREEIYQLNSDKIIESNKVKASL
# AMACR-MBP [1] = target: T2, AMACR-MBP (Homo sapiens, UniProt Q9UHK6); assay: High-throughput screen for AMACR inhibitors; assay type: biochemical; conditions: for inhibition at 100 µM: read-out: inhibition (decrease of fractional activity) in HTS
# T2 sequence (Q9UHK6 1-382): T1 sequence (Q9UHK6 1-382)
# How it was run: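 Recombinant AMACR-MBP was expressed in E. coli TB1, purified on a maltose column and dialysed into 100 mM Na/K/Pi pH 7.25. Enzyme (0.3 μM) was incubated with 100 μM test compound (1% DMSO) and 150 μM [2,3-3H]Pri-CoA (60 Ci/mol) in buffer with 0.125 mg/mL BSA for 30 min at 37°C. Reactions were acid-quenched, neutralised and passed through C18 SPE, and released 3H2O was scintillation-counted. Fractional activity was calculated against each row's no-inhibitor control after no-enzyme background subtraction; <0.8 was flagged as a hit.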
# LAPC4 = assay: In-vitro LD50, alamarBlue viability, LAPC4; assay type: cell-based, human; conditions: LAPC4, 48 hours
# How it was run: (§1)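 Cells were plated at 10,000 per well in triplicate and allowed to attach overnight. Medium was replaced with test compound (0–500 μM or 0–400 μM depending on compound) for 48 h. Cells were then incubated with alamarBlue for 4 h and fluorescence read at 544 ex/590 em. After media-only background subtraction, viability was expressed as a percent of the vehicle control. LD50 came from a 4-parameter variable-slope fit with the bottom constrained to zero.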
# AMACR-MBP [2] = target: T2, AMACR-MBP; assay: Kitz-Wilson analysis of time-dependent inactivation; assay type: biochemical; conditions: for KI (inactivation): 37°C, Kitz-Wilson transformation
# How it was run: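 Inactivation mixtures at 37°C contained test compound at a series of concentrations and 5 μM AMACR-MBP, started with enzyme. At timed points from zero, 2 μL was diluted 50-fold into buffer with 150 μM [2,3-3H]Pri-CoA (100 nM final enzyme) and reacted for 30 min, then SPE/scintillation. Activity remaining was expressed versus time-matched no-inhibitor controls. T1/2 was regressed against 1/[I], giving kinact = ln2/y-intercept and KI(inact) = −1/x-intercept.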
# LNCaP = assay: In-vitro LD50, alamarBlue viability, LNCaP; assay type: cell-based, human; conditions: 48 hours
# How it was run: as §1
# Mode of cell death = assay type: cell-based; conditions: Supplementary Figure S7
# WPMY1 = assay: In-vitro LD50, alamarBlue viability, WPMY1; assay type: cell-based, human; conditions: WPMY1, 48 hours
# How it was run: as §1
# PC3 = assay: In-vitro LD50, alamarBlue viability, PC3; assay type: cell-based, human; conditions: PC3, 48 hours
# How it was run: as §1
# AMACR-MBP [3] = target: T2, AMACR-MBP; assay: Kinetic parameters; assay type: biochemical; conditions: 0.3 μM AMACR-MBP, 37°C, ± SEM
# How it was run: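 Reactions of 185 μL held 0.3 μM AMACR-MBP in Na/K/Pi pH 7.25 with BSA at 37°C. [2,3-3H]Pri-CoA was used at 1–400 μM (twelve levels), all at 60 Ci/mol, and reactions were started with enzyme. Aliquots of 20 μL were taken at 0–900 s and quenched in 2 M HCl, with no-enzyme backgrounds at each time point. Aliquots were processed by SPE/scintillation, DPM were converted to rates, and rates were fitted directly to Michaelis-Menten.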
# AMACR-MBP [4] = target: T2, AMACR-MBP; assay: AMACR inhibitor IC50 determination; assay type: biochemical
# How it was run: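 Run as the plate screen (0.3 μM AMACR-MBP, 100 μM [2,3-3H]Pri-CoA, SPE and scintillation read-out), adding enzyme last. Test compound was dosed at 1–1000 μM, extended to 1–750 nM for selected compounds, from 100% DMSO stocks, giving 2–6% DMSO, in triplicate. Fractional activity was fitted by 3-parameter log(inhibitor)-response regression.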
# AMACR-MBP [5] = target: T2, AMACR-MBP; assay: Effect of pre-incubation time on ebselen inhibition; assay type: biochemical
# [6] = test system: prostate cancer cell lines (LAPC4/LNCaP/PC3) compared to WPMY1; assay type: cell-based, human; conditions: highest vs lowest AMACR expressor
# How it was run: as §1
# [7] = neuroprotective doses, 300 mg/day, oral; ref [44], [46]; cited from earlier work
compound,measurement,setting,value
"O[C@@H](CS)[C@@H](O)CS (racemic) [DTT, dithithreitol]",effect of pre-incubation with cysteine specific reagent on AMACR-MBP activity,AMACR,does not abrogate AMACR-MBP activity
"Nc1c(/N=N/c2ccc(-c3ccc(/N=N/c4cc(S(=O)(=O)O)c5ccccc5c4N)cc3)cc2)cc(S(=O)(=O)O)c2ccccc12 [Congo Red, congo red]",inhibition at 100 µM,AMACR-MBP [1],≥ 20%
"Cc1cc(O)c(-c2cc(O)c(C)cc2O)cc1O [DMPMB, 2-(2,5-dihydroxy-4-methylphenyl)-5-methyl benzene-1,4-diol]",LD50,LAPC4,58.78 ± 1.058 µM
same,mode of inhibition,AMACR-MBP [2],irreversible inactivators
same,KI (inactivation),AMACR-MBP [2],24.3 µM
same,LD50,LNCaP,116.9 ± 1.033 µM
same,type of cell death induced,Mode of cell death,necrotic cell death
same,LD50,WPMY1,117.6 ± 1.011 µM
same,LD50,PC3,101.1 ± 1.034 µM
"NC(=O)CI [IAA, iodoacetamide]",effect of pre-incubation with cysteine specific reagent on AMACR-MBP activity,AMACR,does not abrogate AMACR-MBP activity
"CSc1nc(=S)c2[nH]c(=S)[nH]c2[nH]1 [MSDTP, 2-methylsulfanyl-7,9-dihydro-3H-purine-6,8-dithione]",mode of inhibition,AMACR-MBP [2],covalent inactivators
"CCCCP(CCCC)CCCC [TBP, tributylphosphine]",effect of pre-incubation with cysteine specific reagent on AMACR-MBP activity,AMACR,does not abrogate AMACR-MBP activity
"CC(C)CCCC(C)CCCC(C)CCCC(C)C(=O)SCCNC(=O)CCNC(=O)[C@H](O)C(C)(C)COP(=O)(O)OP(=O)(O)OC[C@H]1O[C@@H](n2cnc3c(N)ncnc32)[C@H](O)[C@@H]1OP(=O)(O)O (some centres unmarked) [[2,3-^3H] Pri-CoA, [2,3-^3H] pristanoyl coenzyme A]",Km,AMACR-MBP [3],85.6 ± 17.1 µM
"[3H]C(CCC(C)CCCC(C)CCCC(C)C)C([3H])(C)C(=O)SCCNC(=O)CCNC(=O)[C@H](O)C(C)(C)COP(=O)(O)OP(=O)(O)OC[C@H]1O[C@@H](n2cnc3c(N)ncnc32)[C@H](O)[C@@H]1OP(=O)(O)O (some centres unmarked) [[2,3-^3H] Pri-CoA, [2,3-^3H] pristanoyl coenzyme A]",Vmax,AMACR-MBP [3],294.9 ± 21.10 pmol/min
O=C1c2ccccc2[Se](=O)N1c1ccccc1 (centres unmarked) [ebselen oxide],IC50,"AMACR-MBP [4]; 100 μM [2,3-3H]Pri-CoA, 0.3 μM AMACR-MBP, enzyme initiated",0.8 µM
O=c1c2ccccc2[se]n1-c1ccccc1 [ebselen],LD50,LAPC4,98.43 ± 1.038 µM
same,mode of inhibition,AMACR-MBP [2],irreversible inactivators
same,KI (inactivation),AMACR-MBP [2],24 µM
same,fractional activity of AMACR-MBP,AMACR-MBP [5]; no pre-incubation (enzyme initiated),~ 50%
same,fractional activity of AMACR-MBP,AMACR-MBP [5]; pre-incubation time of ≥ 5 minutes (substrate initiated),just above background
same,inhibition at 100 µM,AMACR-MBP [1],≥ 20%
same,LD50,LNCaP,71.96 ± 1.106 µM
same,type of cell death induced,Mode of cell death,necrotic cell death
same,LD50,WPMY1,467.1 ± 1.017 µM
same,difference in LD50 between LNCaP and WPMY1,[6],5 fold
same,IC50,AMACR-MBP [4],2.79 µM
same,tolerability in clinical trials,[7],well tolerated
same,LD50,PC3,332.3 ± 1.015 µM
O=C1c2c(O)ccc(O)c2C(=O)c2c(NCCNCCO)ccc(NCCNCCO)c21 [mitoxantrone],inhibition of AMACR-MBP detected in library screen,"AMACR-MBP [1]; 100 μM, both JHDL and NCI/DTP libraries",inhibition of AMACR-MBP
